# Measurements published in BindingDB's records for doi:10.1021/jm00089a022 (Warner-Lambert, 1992).
# Assays:
# [1] = target: T1, 3-hydroxy-3-methylglutaryl-coenzyme A reductase (Homo sapiens, UniProt P04035); assay: ChEBML_80349
# T1 sequence (P04035 whole entry): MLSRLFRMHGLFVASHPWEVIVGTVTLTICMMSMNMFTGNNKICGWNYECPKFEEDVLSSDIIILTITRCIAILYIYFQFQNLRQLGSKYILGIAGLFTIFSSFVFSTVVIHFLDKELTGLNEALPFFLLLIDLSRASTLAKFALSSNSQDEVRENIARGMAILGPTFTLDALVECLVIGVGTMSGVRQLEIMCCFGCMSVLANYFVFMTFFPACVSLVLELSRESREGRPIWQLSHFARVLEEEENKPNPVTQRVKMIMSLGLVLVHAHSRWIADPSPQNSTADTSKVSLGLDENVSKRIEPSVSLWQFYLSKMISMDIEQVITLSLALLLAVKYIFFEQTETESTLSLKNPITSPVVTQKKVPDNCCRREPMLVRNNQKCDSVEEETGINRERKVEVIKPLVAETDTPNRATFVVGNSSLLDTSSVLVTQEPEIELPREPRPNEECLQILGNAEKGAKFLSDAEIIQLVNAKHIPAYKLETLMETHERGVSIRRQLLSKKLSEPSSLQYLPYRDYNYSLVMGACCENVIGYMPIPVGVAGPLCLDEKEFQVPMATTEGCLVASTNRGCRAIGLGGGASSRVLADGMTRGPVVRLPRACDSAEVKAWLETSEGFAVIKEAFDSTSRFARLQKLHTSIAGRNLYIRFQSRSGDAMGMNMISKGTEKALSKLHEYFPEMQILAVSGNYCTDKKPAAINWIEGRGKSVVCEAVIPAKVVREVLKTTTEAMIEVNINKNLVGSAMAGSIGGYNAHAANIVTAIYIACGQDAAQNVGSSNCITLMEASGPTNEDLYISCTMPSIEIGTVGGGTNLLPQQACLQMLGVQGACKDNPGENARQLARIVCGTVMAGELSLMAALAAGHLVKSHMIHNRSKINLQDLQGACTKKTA
# Excerpt: (§1) Tested in vitro for the inhibition of HMG-CoA reductase from partially purified microsomal preparations.
# [2] = target: T1, 3-hydroxy-3-methylglutaryl-coenzyme A reductase; assay: as §1
# Summary of the method: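 Lactones saponified to the 3,5-dihydroxy acids before assay. Inhibition of partially purified microsomal HMG-CoA reductase. Each inhibitor concentration assayed in triplicate.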
SMILES,IC50 [1],IC50 [2]
CC(C)c1nn(-c2ccccn2)c(-c2ccc(F)cc2)c1CCC(O)C[C@@H](O)CC(=O)O (some centres undefined),110 nM,
CC(C)c1nn(-c2ccc3ccccc3n2)c(-c2ccc(F)cc2)c1/C=C/[C@@H](O)C[C@@H](O)CC(=O)O,62 nM,
CC(C)c1nn(-c2ccccc2)c(-c2ccc(F)cc2)c1CCC(O)C[C@@H](O)CC(=O)O (some centres undefined),40 nM,
CC(C)c1nn(-c2ccccn2)c(-c2ccc(F)cc2)c1/C=C/[C@@H](O)C[C@@H](O)CC(=O)O,,24 nM
CC(C)c1nn(-c2cnccn2)c(-c2ccc(F)cc2)c1/C=C/[C@@H](O)C[C@@H](O)CC(=O)O,7 nM,
O=C(O)C[C@H](O)C[C@H](O)/C=C/c1c(C(F)(F)F)nn(-c2ccccn2)c1-c1ccc(F)cc1,17 nM,
CC[C@H](C)C(=O)O[C@H]1C[C@@H](C)C=C2C=C[C@H](C)[C@H](CCC(O)C[C@@H](O)CC(=O)O)[C@H]21 (some centres undefined),20 nM,
CC(C)c1nn(-c2nc3ccccc3s2)c(-c2ccc(F)cc2)c1/C=C/[C@@H](O)C[C@@H](O)CC(=O)O,59 nM,
CC(C)c1nn(-c2ccccc2)c(-c2ccc(F)cc2)c1/C=C/[C@@H](O)C[C@@H](O)CC(=O)O,7 nM,
